# Laboratory results from the M2OR odorant receptor database.
# Columns and labels:
# Settings in all cases: stereoisomer not certain
# UniProt A2ATE5 = molecular target: T1, UniProt A2ATE5
# T1 sequence (whole entry): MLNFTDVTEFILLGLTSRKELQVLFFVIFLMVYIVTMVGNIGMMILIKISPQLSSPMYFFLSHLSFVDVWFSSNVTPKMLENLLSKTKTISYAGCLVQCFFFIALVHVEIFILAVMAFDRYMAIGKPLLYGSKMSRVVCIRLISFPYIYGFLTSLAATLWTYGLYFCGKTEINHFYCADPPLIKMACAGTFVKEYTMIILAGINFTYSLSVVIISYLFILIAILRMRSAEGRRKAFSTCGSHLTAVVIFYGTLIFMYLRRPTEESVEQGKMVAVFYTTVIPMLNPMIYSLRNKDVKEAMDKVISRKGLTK
# Procedure, shortened: (§1)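 Each receptor–molecule pair is labelled responsive or non-responsive (inactive) according to whether the original authors judged the measured signal statistically different from baseline. The data were taken from the main text and supplementary material of published papers and checked for typos and inconsistencies. Assay methods differed by source, with transient luciferase assays in mammalian cell lines being common.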
# UniProt A2AVB0 = molecular target: T2, UniProt A2AVB0
# T2 sequence (whole entry): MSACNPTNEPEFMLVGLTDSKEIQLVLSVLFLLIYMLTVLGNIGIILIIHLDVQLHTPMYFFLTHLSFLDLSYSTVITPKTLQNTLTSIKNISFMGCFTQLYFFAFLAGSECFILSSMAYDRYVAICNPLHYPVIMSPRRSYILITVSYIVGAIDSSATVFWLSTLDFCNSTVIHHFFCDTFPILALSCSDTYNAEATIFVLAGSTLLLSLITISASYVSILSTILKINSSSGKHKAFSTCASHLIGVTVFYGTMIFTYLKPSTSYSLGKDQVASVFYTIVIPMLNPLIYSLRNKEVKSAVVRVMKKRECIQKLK
# Procedure, shortened: as §1
# UniProt E9PVX1 = molecular target: T3, UniProt E9PVX1
# T3 sequence (whole entry): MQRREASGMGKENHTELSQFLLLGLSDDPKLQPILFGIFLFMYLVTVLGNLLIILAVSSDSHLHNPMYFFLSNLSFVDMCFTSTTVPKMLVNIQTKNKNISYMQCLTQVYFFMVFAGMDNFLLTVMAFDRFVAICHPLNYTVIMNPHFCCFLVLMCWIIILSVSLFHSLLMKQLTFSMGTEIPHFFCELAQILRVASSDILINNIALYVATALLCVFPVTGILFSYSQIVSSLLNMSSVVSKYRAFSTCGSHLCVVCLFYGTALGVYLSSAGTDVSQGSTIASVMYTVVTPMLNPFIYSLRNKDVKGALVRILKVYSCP
# Procedure, shortened: as §1
# UniProt E9PZ66 = molecular target: T4, UniProt E9PZ66
# T4 sequence (whole entry): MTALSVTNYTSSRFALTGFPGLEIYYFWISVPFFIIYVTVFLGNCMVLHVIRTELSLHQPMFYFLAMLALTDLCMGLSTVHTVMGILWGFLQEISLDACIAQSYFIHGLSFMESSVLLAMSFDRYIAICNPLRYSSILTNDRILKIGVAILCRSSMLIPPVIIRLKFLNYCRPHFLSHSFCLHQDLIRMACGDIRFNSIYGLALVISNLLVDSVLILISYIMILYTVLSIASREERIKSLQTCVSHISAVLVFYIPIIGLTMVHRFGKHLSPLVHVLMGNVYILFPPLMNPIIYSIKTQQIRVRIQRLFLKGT
# Procedure, shortened: as §1
# UniProt E9Q4X7 = molecular target: T5, UniProt E9Q4X7
# T5 sequence (whole entry): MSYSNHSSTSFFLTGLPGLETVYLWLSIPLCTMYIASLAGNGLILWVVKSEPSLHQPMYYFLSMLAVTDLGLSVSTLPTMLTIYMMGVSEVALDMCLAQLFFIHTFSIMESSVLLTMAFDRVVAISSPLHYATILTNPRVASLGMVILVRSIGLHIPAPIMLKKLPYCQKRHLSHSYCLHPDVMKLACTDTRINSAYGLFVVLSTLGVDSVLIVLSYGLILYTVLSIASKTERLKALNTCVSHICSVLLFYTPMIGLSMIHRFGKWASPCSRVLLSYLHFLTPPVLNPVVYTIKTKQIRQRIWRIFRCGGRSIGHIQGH
# Procedure, shortened: as §1
# UniProt E9Q546 = molecular target: T6, UniProt E9Q546
# T6 sequence (whole entry): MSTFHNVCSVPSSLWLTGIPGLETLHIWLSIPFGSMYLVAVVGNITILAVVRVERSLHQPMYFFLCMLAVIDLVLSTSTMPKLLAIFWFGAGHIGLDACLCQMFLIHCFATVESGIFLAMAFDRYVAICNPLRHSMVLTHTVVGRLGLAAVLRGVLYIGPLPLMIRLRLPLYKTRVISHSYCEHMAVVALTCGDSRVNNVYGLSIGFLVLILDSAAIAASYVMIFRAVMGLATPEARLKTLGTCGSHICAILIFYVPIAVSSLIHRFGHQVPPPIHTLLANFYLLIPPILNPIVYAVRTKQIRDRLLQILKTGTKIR
# Procedure, shortened: as §1
# UniProt E9Q6Z7 = molecular target: T7, UniProt E9Q6Z7
# T7 sequence (whole entry): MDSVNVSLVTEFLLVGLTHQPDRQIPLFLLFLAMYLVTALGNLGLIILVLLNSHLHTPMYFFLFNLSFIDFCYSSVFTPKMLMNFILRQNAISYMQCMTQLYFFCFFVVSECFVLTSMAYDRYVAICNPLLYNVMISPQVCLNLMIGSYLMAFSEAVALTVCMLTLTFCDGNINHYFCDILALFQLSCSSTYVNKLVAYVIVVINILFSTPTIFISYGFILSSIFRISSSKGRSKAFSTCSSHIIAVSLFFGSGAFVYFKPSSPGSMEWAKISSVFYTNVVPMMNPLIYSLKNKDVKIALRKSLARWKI
# Procedure, shortened: as §1
# UniProt A2AVB5 = molecular target: T8, UniProt A2AVB5
# T8 sequence (whole entry): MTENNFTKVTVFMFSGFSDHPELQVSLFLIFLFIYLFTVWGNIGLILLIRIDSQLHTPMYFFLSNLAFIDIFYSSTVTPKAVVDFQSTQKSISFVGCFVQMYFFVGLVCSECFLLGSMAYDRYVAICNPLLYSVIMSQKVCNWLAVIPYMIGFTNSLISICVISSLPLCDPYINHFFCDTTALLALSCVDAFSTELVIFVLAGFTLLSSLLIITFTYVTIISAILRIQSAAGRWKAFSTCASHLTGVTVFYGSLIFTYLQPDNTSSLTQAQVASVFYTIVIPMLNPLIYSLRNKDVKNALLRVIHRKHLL
# Procedure, shortened: as §1
# UniProt B2RVX8 = molecular target: T9, UniProt B2RVX8
# T9 sequence (whole entry): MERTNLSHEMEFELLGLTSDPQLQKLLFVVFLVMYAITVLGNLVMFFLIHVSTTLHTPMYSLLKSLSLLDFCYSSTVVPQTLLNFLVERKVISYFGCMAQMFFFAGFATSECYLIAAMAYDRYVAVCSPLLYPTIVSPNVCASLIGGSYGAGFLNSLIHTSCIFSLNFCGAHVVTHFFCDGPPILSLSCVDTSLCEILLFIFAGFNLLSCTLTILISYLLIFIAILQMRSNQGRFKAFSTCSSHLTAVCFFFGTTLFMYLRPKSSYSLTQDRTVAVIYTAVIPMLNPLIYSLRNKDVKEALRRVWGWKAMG
# Procedure, shortened: as §1
# UniProt K7N609 = molecular target: T10, UniProt K7N609
# T10 sequence (whole entry): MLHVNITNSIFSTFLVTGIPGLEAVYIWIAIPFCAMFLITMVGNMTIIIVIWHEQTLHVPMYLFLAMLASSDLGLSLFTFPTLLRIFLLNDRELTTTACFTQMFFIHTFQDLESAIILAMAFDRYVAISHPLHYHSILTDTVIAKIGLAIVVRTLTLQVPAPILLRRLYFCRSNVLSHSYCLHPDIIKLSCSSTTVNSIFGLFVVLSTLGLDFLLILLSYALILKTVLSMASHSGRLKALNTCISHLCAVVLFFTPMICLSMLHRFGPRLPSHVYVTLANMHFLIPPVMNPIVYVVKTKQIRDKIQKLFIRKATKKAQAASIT
# Procedure, shortened: as §1
# UniProt E1BM68 = molecular target: T11, UniProt E1BM68
# T11 sequence (whole entry): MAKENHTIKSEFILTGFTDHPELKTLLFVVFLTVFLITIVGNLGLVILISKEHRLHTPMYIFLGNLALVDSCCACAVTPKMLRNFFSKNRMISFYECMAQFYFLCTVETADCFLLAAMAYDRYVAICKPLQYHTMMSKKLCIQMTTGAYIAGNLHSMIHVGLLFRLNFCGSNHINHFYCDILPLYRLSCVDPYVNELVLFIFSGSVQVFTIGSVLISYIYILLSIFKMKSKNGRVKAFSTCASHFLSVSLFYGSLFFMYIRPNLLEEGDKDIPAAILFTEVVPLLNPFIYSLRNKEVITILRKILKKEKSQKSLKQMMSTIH
# Procedure, shortened: as §1
# UniProt E9QAT7 = molecular target: T12, UniProt E9QAT7
# T12 sequence (whole entry): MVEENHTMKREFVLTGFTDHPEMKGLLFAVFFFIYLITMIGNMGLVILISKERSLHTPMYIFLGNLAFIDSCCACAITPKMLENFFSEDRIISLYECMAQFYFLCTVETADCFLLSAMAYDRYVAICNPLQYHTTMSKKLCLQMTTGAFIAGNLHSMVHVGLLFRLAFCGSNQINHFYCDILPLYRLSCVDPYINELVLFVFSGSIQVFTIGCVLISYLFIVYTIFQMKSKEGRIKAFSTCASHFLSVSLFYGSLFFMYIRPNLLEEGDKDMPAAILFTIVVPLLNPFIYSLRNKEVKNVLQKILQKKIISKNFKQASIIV
# Procedure, shortened: as §1
# UniProt E9PX47 = molecular target: T13, UniProt E9PX47
# T13 sequence (whole entry): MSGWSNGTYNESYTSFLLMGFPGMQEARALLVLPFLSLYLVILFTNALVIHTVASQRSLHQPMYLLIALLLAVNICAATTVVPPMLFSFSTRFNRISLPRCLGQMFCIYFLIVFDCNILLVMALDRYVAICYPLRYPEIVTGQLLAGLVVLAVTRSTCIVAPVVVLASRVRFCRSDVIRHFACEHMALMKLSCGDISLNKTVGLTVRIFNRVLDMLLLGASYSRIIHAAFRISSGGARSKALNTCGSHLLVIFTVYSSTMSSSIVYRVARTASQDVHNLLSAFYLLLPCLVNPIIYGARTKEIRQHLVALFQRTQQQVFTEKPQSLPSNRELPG
# Procedure, shortened: as §1
# UniProt E9PXN3 = molecular target: T14, UniProt E9PXN3
# T14 sequence (whole entry): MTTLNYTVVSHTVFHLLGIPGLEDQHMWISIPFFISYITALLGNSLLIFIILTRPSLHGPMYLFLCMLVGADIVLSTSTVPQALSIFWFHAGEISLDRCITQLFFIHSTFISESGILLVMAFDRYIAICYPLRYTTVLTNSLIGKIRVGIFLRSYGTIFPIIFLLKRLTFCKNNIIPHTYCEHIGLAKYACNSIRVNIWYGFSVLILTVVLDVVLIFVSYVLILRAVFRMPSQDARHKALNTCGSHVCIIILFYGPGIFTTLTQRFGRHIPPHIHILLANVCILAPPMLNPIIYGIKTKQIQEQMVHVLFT
# Procedure, shortened: as §1
# 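Also: active if original authors judged signal statistically different from baseline.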
Compound,odorant receptor agonist call (UniProt A2ATE5),odorant receptor agonist call (UniProt A2AVB0),odorant receptor agonist call (UniProt E9PVX1),odorant receptor agonist call (UniProt E9PZ66),odorant receptor agonist call (UniProt E9Q4X7),odorant receptor agonist call (UniProt E9Q546),odorant receptor agonist call (UniProt E9Q6Z7),odorant receptor agonist call (UniProt A2AVB5),odorant receptor agonist call (UniProt B2RVX8),odorant receptor agonist call (UniProt K7N609),odorant receptor agonist call (UniProt E1BM68),odorant receptor agonist call (UniProt E9QAT7),odorant receptor agonist call (UniProt E9PX47),odorant receptor agonist call (UniProt E9PXN3)
CCC=CCCC=CC=O,inactive,inactive,inactive,inactive,inactive,inactive,inactive,–,–,–,–,–,–,–
Cc1c(C)c(C)c(C=O)c(C)c1C,inactive,inactive,inactive,inactive,inactive,inactive,inactive,–,–,–,–,–,–,–
CCCCC(C)=O,inactive,inactive,inactive,inactive,inactive,inactive,inactive,inactive,inactive,inactive,–,–,–,–
O=C1Cc2ccccc2O1,inactive,inactive,inactive,inactive,inactive,inactive,inactive,inactive,inactive,inactive,–,–,–,–
CCCCCCC(C)O (stereo not given),inactive,inactive,inactive,inactive,inactive,inactive,active,–,–,–,–,–,–,–
CC(C)=C1CCC(C)CC1=O (stereo not given),inactive,inactive,inactive,inactive,inactive,inactive,inactive,–,–,–,–,–,–,–
CCc1nccnc1CC,inactive,inactive,inactive,inactive,inactive,inactive,inactive,–,–,–,active,active,–,–
CCCCC=O,inactive,inactive,inactive,inactive,inactive,inactive,inactive,–,–,–,–,–,inactive,inactive
CCCC=O,inactive,inactive,inactive,inactive,inactive,inactive,inactive,–,–,–,–,–,–,–
Cc1ccc(C(C)C)c(O)c1,inactive,inactive,inactive,inactive,inactive,inactive,inactive,–,–,–,–,–,–,–
CCCCCC(C)O (stereo not given),inactive,inactive,inactive,inactive,inactive,inactive,inactive,–,–,–,–,–,–,–
CSSSC,inactive,inactive,inactive,inactive,inactive,inactive,inactive,–,–,–,–,–,–,–
CCCCCCOC(C)=O,inactive,inactive,inactive,inactive,inactive,inactive,inactive,inactive,inactive,inactive,–,–,–,–
CC(CC=O)CCCC(C)(C)O (stereo not given),inactive,inactive,inactive,inactive,inactive,inactive,inactive,–,–,–,–,–,–,–
O=C([O-])CCCCCCCC(=O)[O-].[H+].[H+],inactive,inactive,inactive,inactive,inactive,inactive,inactive,–,–,–,–,–,active,inactive
